Laboratory results: ChEMBL document CHEMBL1138329, “Pharmacokinetic/pharmacodynamic model-guided identification of hypoxia-selective 1,2,4-benzotriazine 1,4-dioxides with antitumor activity: the role of extravascular transport” (J Med Chem, 2007)

Tests used:
[1] = system: HT-29; assay: Cytotoxicity against human HT29 cells under hypoxic conditions after 4 hrs; format: functional, cell-based; conditions: HT-29, 4 h
[2] = system: SiHa; assay: Ratio of IC50 for SiHa cells under oxic conditions to hypoxic conditions after 4 hrs; format: functional, Homo sapiens
[3] = Cmax in CD1 mouse at 562 umol/kg, ip; format: ADME, organism-based; design: dose 562 umol/kg, route intraperitoneal; conditions: in vivo
Method in brief: (§1)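 Single i.p. dose to CD-1 homozygous nude mice, drug as HCl salt in 0.9% saline, 5% DMSO/saline or lactate buffer (pH 4.0). Plasma total drug measured by HPLC at 75 or 100% of MTD (MTD from 1.33-fold dose steps, 6 mice). Noncompartmental analysis gave AUC, Cmax and t1/2.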

[4] = system: HT-29; assay: Effect on human HT29 cells under hypoxic conditions assessed as drug level causing 10% clonogenic survival; format: functional
Method in brief: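 HT29 suspensions (1 or 2 × 10^6 cells/mL) in serum-free medium were stirred under 5% CO2/95% N2 for 90 min. Drug was added from deoxygenated DMSO stock at a level giving about 10% survival at 1 h, and samples were taken up to 3 h. Clonogenic survival (14 days, methylene blue) was fitted with the HPLC concentration–time data, and the 10% survival exposure was interpolated.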

[5] = system: HT-29; assay: Ratio of IC50 for HT29 cells under oxic conditions to hypoxic conditions after 4 hrs; format: functional, Homo sapiens
[6] = system: HT-29; assay: Antitumor activity against human HT29 cells implanted in CD1 mouse assessed as clonogenic survival at 562 umol/kg, ip after 18 hrs relative to control; format: functional
Method in brief: (§2)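 HT29 xenografts in CD-1 homozygous nude mice; single i.p. dose of drug alone, formulated as the HCl salt in 0.9% saline, 5% DMSO/saline or lactate buffer (pH 4.0). Tumors excised 18 h later, dissociated to single-cell suspensions and plated. Clonogens/g of tumor counted; surviving fraction = treated/control clonogens/g.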

[7] = AUC in CD1 mouse at 562 umol/kg, ip; format: ADME, organism-based; conditions: plasma; method in brief: as §1
[8] = Half life in CD1 mouse at 562 umol/kg, ip; format: ADME, organism-based; conditions: in vivo; method in brief: as §1
[9] = system: SiHa; assay: Cytotoxicity against human SiHa cells under hypoxic conditions after 4 hrs; format: functional, cell-based
[10] = Solubility in culture medium in presence of 5% fetal calf serum; format: physicochemical; conditions: culture medium with 5% fetal calf serum
[11] = system: HT-29; assay: Diffusion coefficient, D in HT29 multicellular layers; format: ADME, cell-based; conditions: human
Method in brief: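 HT29 multicellular layers were grown 3 days on collagen-coated Teflon membranes, equilibrated 60 min under 95% O2/5% CO2 at 37 °C, then placed in a diffusion chamber. Donor and receiver were sampled up to 5 h and assayed by HPLC. D came from fitting both profiles to a Fickian model with membrane and MCL in series, corrected by support-only Ds.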

[12] = system: HT-29; assay: Antitumor activity against human HT29 cells implanted in CD1 mouse at 562 umol/kg, ip administered 5 mins after irradiation by excision assay relative to radiation alone; format: functional
Method in brief: (§3)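 Hypoxic-cell excision assay in HT29 xenografts in CD-1 homozygous nude mice. Mice received 20 Gy γ radiation to sterilize oxic tumor cells, then a single i.p. drug dose (HCl salt in saline, 5% DMSO/saline or pH 4.0 lactate buffer) 5 min later. Tumors excised at 18 h and plated for clonogens/g. Log cell kill = log(clonogens/g, radiation only) − log(clonogens/g, radiation plus drug).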

[13] = system: Mus musculus; assay: Toxicity in ip dosed CD1 mouse; format: organism-based; conditions: in vivo
Method in brief: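 MTD in CD-1 homozygous nude mice after single i.p. doses (HCl salts in saline, 5% DMSO/saline or lactate buffer pH 4.0), escalated in 1.33-fold increments. MTD taken as the highest dose causing no death, no body weight loss >15% and no other severe morbidity in any of 6 mice.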

[14] = AUC in CD1 mouse at 750 umol/kg, ip; format: ADME, organism-based; conditions: plasma; method in brief: as §1
[15] = Half life in CD1 mouse at 750 umol/kg, ip; format: ADME, organism-based; conditions: in vivo; method in brief: as §1
[16] = system: HT-29; assay: Antitumor activity against human HT29 cells implanted in CD1 mouse assessed as clonogenic survival at 750 umol/kg, ip after 18 hrs relative to control; format: functional; method in brief: as §2
[17] = system: HT-29; assay: Antitumor activity against human HT29 cells implanted in CD1 mouse at 750 umol/kg, ip administered 5 mins after irradiation by excision assay relative to radiation alone; format: functional; method in brief: as §3
[18] = Cmax in CD1 mouse at 750 umol/kg, ip; format: ADME, organism-based; design: dose 750 umol/kg, route intraperitoneal; conditions: in vivo; method in brief: as §1
[19] = Protein binding in mouse plasma by equilibrium dialysis; format: ADME, cell-free; conditions: read-out: PPB (converted)
[20] = AUC in CD1 mouse at 237 umol/kg, ip; format: ADME, organism-based; conditions: plasma; method in brief: as §1
[21] = Half life in CD1 mouse at 237 umol/kg, ip; format: ADME, organism-based; conditions: in vivo; method in brief: as §1
[22] = Cmax in CD1 mouse at 237 umol/kg, ip; format: ADME, organism-based; design: dose 237 umol/kg, route intraperitoneal; conditions: in vivo; method in brief: as §1
[23] = Half life in CD1 mouse at 1000 umol/kg, ip; format: ADME, organism-based; conditions: in vivo; method in brief: as §1
[24] = system: HT-29; assay: Antitumor activity against human HT29 cells implanted in CD1 mouse at 1000 umol/kg, ip administered 5 mins after irradiation by excision assay relative to radiation alone; format: functional; method in brief: as §3
[25] = system: HT-29; assay: Antitumor activity against human HT29 cells implanted in CD1 mouse assessed as clonogenic survival at 1000 umol/kg, ip after 18 hrs relative to control; format: functional; method in brief: as §2
[26] = Cmax in CD1 mouse at 1000 umol/kg, ip; format: ADME, organism-based; design: dose 1000 umol/kg, route intraperitoneal; conditions: in vivo; method in brief: as §1
[27] = AUC in CD1 mouse at 1000 umol/kg, ip; format: ADME, organism-based; conditions: plasma; method in brief: as §1
[28] = system: HT-29; assay: Antitumor activity against human HT29 cells implanted in CD1 mouse assessed as clonogenic survival at 316 umol/kg, ip after 18 hrs relative to control; format: functional; method in brief: as §2
[29] = system: HT-29; assay: Antitumor activity against human HT29 cells implanted in CD1 mouse at 316 umol/kg, ip administered 5 mins after irradiation by excision assay relative to radiation alone; format: functional; method in brief: as §3
[30] = Half life in CD1 mouse at 316 umol/kg, ip; format: ADME, organism-based; conditions: in vivo; method in brief: as §1
[31] = Cmax in CD1 mouse at 316 umol/kg, ip; format: ADME, organism-based; design: dose 316 umol/kg, route intraperitoneal; conditions: in vivo; method in brief: as §1
[32] = Half life in CD1 mouse at 421 umol/kg, ip; format: ADME, organism-based; conditions: in vivo; method in brief: as §1
[33] = Cmax in CD1 mouse at 421 umol/kg, ip; format: ADME, organism-based; design: dose 421 umol/kg, route intraperitoneal; conditions: in vivo; method in brief: as §1
[34] = AUC in CD1 mouse at 421 umol/kg, ip; format: ADME, organism-based; conditions: plasma; method in brief: as §1

Row | SMILES | IC50 [1] [nM] | Ratio IC50 [2] | Activity [4] [µM·h] | Ratio IC50 [5] | IC50 [9] [nM] | solubility [10] [mM] | D [11] [cm²/s] | MTD [13] [µmol/kg] | further results
1 | [O-][n+]1nc(NCCN2CCOCC2)[n+]([O-])c2ccccc21 | 17300 | 44 | 47.5 | 34 | 6600 | > 49 | 3.63e-07 | 562 | Cmax [3]: 160 µM; LCK [6]: 0.29; AUC [7]: 105 µM·h; half-life [8]: 16.5 min; LCK [12]: 0.6
2 | CCOc1ccc2c(c1)[n+]([O-])c(NCCN(C)C)n[n+]2[O-] | 2600 | 245 | 50.1 | 121 | 800 | > 50 | – | 1000 | AUC [14]: 82.3 µM·h; half-life [15]: 31.6 min; LCK [16]: 0.09; LCK [17]: 0.83; Cmax [18]: 85.7 µM
3 | Cc1ccc2c(c1)[n+]([O-])c(NCCN(C)C)n[n+]2[O-] | 1900 | 200 | 6.3 | 159 | 1100 | > 51 | 3.99e-07 | 562 | Cmax [3]: 104 µM; fraction unbound [19]: 0.04; LCK [6]: 0.07; half-life [8]: 22.5 min; LCK [12]: 1
4 | Cc1ccc2c(c1)[n+]([O-])c(NCCN1CCCCC1)n[n+]2[O-] | 4000 | 75 | 9.4 | 58 | 2200 | 45 | 7.49e-07 | 237 | AUC [20]: 13.8 µM·h; half-life [21]: 16.6 min; Cmax [22]: 14.9 µM
5 | CC(C)Oc1ccc2c(c1)[n+]([O-])c(NCCN(C)C)n[n+]2[O-] | 6200 | 31 | 22.3 | 162 | 3200 | > 55 | – | 1330 | half-life [23]: 26.1 min; LCK [24]: 0.53; LCK [25]: -0.17; Cmax [26]: 123 µM; AUC [27]: 102 µM·h
6 | CCCN(CCC)CCNc1n[n+]([O-])c2ccccc2[n+]1[O-] | 1700 | 68 | 3.9 | 82 | 2000 | > 25 | 1.71e-06 | 316 | LCK [28]: 0.01; LCK [29]: 0.25; half-life [30]: 11.8 min; Cmax [31]: 17 µM; fraction unbound [19]: 0.023
7 | CN(C)CCNc1n[n+]([O-])c2ccc(C(C)(C)C)cc2[n+]1[O-] | 3700 | 78 | 11.4 | 99 | 1100 | 38 | 8.63e-07 | 421 | half-life [32]: 12.5 min; Cmax [33]: 16.1 µM; AUC [34]: 9.73 µM·h
